Assay outcomes: PubChem BioAssay, Sanford-Burnham Center for Chemical Genomics
Jurkat NFkB inh: inhibitors of the PMA/ionomycin-induced NF-kB reporter in Jurkat cells. inhibition, % at 4 µM. PMA/ionomycin-induced NF-kB luciferase reporter, luminescence. 0.53% of 330,000 active; in the data active means inhibition above about 50%
UPR XBP1 act: adaptive UPR (XBP1) activation | CHO-XBP1 luciferase reporter, IRE1-XBP1 UPR activation, luminescence; percent of tunicamycin response, DMSO as zero | activation, % at 20 µM | 0.33% of 330,000 active;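 active means versus positive control, 20 µM dose yields 30% or more activation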;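 further: 100% = tunicamycin at 10 µg/mL and 0% = DMSO only wells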
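Material: CHO cell line with stable XBP1 luciferase reporter; buffer or medium: F12 medium containing 10% fetal bovine serum; compound: single point, 20 µM final compound, 1% DMSO; incubation: 6 h treatment, 37 °C; measured by: glow luminescence from Steady-Glo reagent; evaluation: activation, % of tunicamycin; control set: tunicamycin high, DMSO low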
697 NFkB inh: inhibitors of the PMA/ionomycin-induced NF-kB reporter in 697 B cells | 697 B-cell NF-kB luciferase reporter, 16 h | inhibition, % at 4 µM | 0.33% of 330,000 active | AID 435022; in the data active means inhibition above about 35%
CRFBP-R2 block: blocks CRF-induced signaling of the CRF-BP/CRF-R2 complex; inhibition, % at 11.8 µM; 0.59% of 350,000 active; HEK293 CRF-R2/CRF-BP, CRF-induced calcium fluorescence; AID 588475;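 active means inhibition of the ligand-induced calcium signal above about 50% at the single tested concentration, limit read from the data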
UPR CHOP act: activators of apoptotic arm of unfolded protein response (CHOP). CHO-CHOP luciferase reporter, UPR activation, luminescence; percent of tunicamycin response over DMSO baseline. activation, % at 10 µM. AID 449763. 0.34% of 330,000 active;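 active means at 10 µM dose, activation of 40% or more, normalized to positive control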;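 further: 100% = tunicamycin at 10 µg/mL and 0% = DMSO alone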
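Material: CHO-CHOP cells, stable luciferase reporter of PERK-eIF2a-CHOP signalling; quantity: 500 reporter cells seeded per well; buffer or medium: F12 medium containing 10% fetal bovine serum; compound: one dose, 10 µM in 0.5% DMSO; incubation: 6 h compound treatment, 37 °C; measured by: Steady-Glo luciferase luminescence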
* = called active by the depositor; nt = no result given. Hits are enriched below; roughly 1.8% of the tested compounds scored in any of these assays.

SMILES	Jurkat NFkB inh	UPR XBP1 act	697 NFkB inh	CRFBP-R2 block	UPR CHOP act
COc1ccccc1Cn1c(=S)[nH]c2cc(C(=O)N3CC(C)CC(C)C3)ccc2c1=O (centres undefined)	nt	nt	nt	4	nt
CN(c1cccc(Cl)c1)S(=O)(=O)c1cccc(C(=O)NN2CCOCC2)c1	0	-2	7	-6	-2
COc1ccc(Cl)cc1C(=O)NNC(=O)c1ccncc1	5	-1	0	-6	-1
COc1ccc(-n2ncc(C(C)NS(=O)(=O)c3cc(C)sc3C)c2C)cc1 (centres undefined)	nt	nt	nt	51*	nt
CC(C)[C@H](NC(=O)[C@@H]1Cc2ccccc2CN1)C(=O)NC1CCCCC1	20	-2	17	-1	1
C[C@H](NC(=O)[C@@H]1Cc2ccccc2CN1)C(=O)NC1CCCCC1	3	-3	2	93*	1
N/C(Cc1ccc([N+](=O)[O-])cc1)=N\OC(=O)c1ccc(Br)cc1	-1	-3	8	62*	1
CSCSC1=C(C#N)C(c2ccccc2Cl)C(C(C)=O)=C(C)N1 (centres undefined)	7	-3	-13	55*	-1
COc1ccc(-c2ccc(/C=N/NC(=O)Cc3nnc(N)s3)o2)cc1Cl	2	2	-2	55*	0
COc1cccc2cc(C(=O)CS(=O)(=O)c3ccc(Cl)cc3)c(=O)oc12	3	-3	16	7	2
COCCNC(=O)Cn1nc(-c2ccccc2F)ccc1=O	6	-1	-2	9	0
Cc1ccc(C)c(S(=O)(=O)C(C#N)c2nc3ccccc3nc2N2CCOCC2)c1 (centres undefined)	7	0	-1	63*	1
O=C1c2ccccc2OC2(C=Cc3ccccc3O2)N1Cc1ccccc1 (centres undefined)	21	-4	-23	56*	1
O=C(O)/C(=C\c1ccc2ccccc2c1)c1cccc2ccccc12	11	4	2	41	-1
O=C(COc1cccc2c1CCN(Cc1ccc(Br)cc1)C2=O)NCc1ccco1	-4	-1	-6	64*	-2
COC(=O)c1sc(-c2ccc(C(C)(C)C)cc2)cc1NC(=O)COCC(=O)O	0	7	-34	60*	2
O=C1C(Cl)=C(N2CCCCC2)C(=O)C(Cl)=C1c1cnc(N2CCCCC2)s1	-25	0	-41	-11	128*
CN(C)c1cccc(C(=O)Nc2nc3ccccc3[nH]2)c1	-72	-7	-158	-10	-3
CC(=O)NS(=O)(=O)c1ccc(NC(=O)/C=C/c2cn(-c3ccccc3)nc2-c2ccccc2)cc1	7	-2	-16	10	1
CSc1ccccc1OCc1cc(C(=O)NCc2csc(C(C)C)n2)no1	10	-3	-12	105*	1
COc1cc(NS(=O)(=O)c2ccc(NC(=S)NC(=O)/C=C/c3ccc(OC)c(OC)c3)cc2)ncn1	-2	0	-3	-20	2
CC#CCCC(=O)N1C=Cc2ccccc2C1C#N (centres undefined)	-10	-2	0	56*	0
O=C(Cc1ccc([N+](=O)[O-])cc1)Nc1ccc2c(c1)CCC2	30	0	13	2	0
CC(=O)N1N=C(C)CC1c1ccc(O)cc1 (centres undefined)	6	0	0	-7	0
O=C(NC1CCCCC1)NS(=O)(=O)c1ccc2c(c1)CCC2	nt	nt	nt	63*	nt
SMILES	Jurkat NFkB inh	UPR XBP1 act	697 NFkB inh	CRFBP-R2 block	UPR CHOP act
CCOC(=O)C1CCN(C(=O)c2ccc(NS(=O)(=O)c3ccc4[nH]c(=O)[nH]c4c3)cc2)CC1	nt	nt	nt	4	nt
Cc1cc(C(=O)OCc2nnc(-c3ccccc3)o2)c(C)n1-c1ccccc1	3	1	-2	15	0
O=C(N/N=C/c1c(Cl)cccc1Cl)c1ccc(-n2cnnn2)cc1	1	4	23	-9	4
COc1ccc(/C=C2\S/C(=N/S(=O)(=O)c3cccs3)NC2=O)cc1	0	-3	8	69*	-3
CCOC(=O)c1ccc(Nc2nc(=O)c3cccnc3s2)cc1	-118	1	-133	3	1
COCCn1c(C)cc(C(=O)COC(=O)c2cc3c(s2)CCC3)c1C	-6	-1	8	64*	2
O=C(NC1CCCCC1)C1CCN(S(=O)(=O)c2cccc3nonc23)CC1	6	3	-1	1	2
C=C(C)COc1ccc(-c2[nH]ncc2Oc2ccccc2OC)c(O)c1	4	0	4	51*	1
Cc1nn(-c2cccc(Cl)c2)c2nc(C(F)(F)F)[nH]c(=O)c12	14	2	15	86*	-1
CC(C)CC(c1nnnn1Cc1ccco1)N1CCN(C2CCCC2)CC1 (centres undefined)	-15	1	4	-4	0
Cc1cc(NC(=O)CSc2nc3ccccc3c(=O)n2Cc2ccccc2)no1	14	-2	8	-23	0
C=C1CCC[C@]2(C)C[C@H]3OC(=O)C(CNCC(OC)OC)[C@H]3CC12 (some centres undefined)	-6	2	4	-3	0
COc1cc(/C=N/N(C)c2ccccc2)cc(Cl)c1O	-61	8	-66	53*	6
Cc1cc([N+](=O)[O-])ccc1N1C(=O)c2ccc(C(=O)Nc3ccccc3C(=O)O)cc2C1=O	-17	3	-2	22	0
Cc1sc2ncnc(N3CCC(C(=O)Nc4sc5c(c4C(N)=O)CCC(C)C5)CC3)c2c1C (centres undefined)	12	1	-34	-3	10
CCC(C)[C@H](NC(=O)[C@@H]1Cc2ccccc2CN1C(=O)OC(C)(C)C)C(=O)NCC1CCC(C(=O)O)CC1 (some centres undefined)	-3	-2	3	81*	0
Nc1cc(OC(=O)c2ccco2)nn1S(=O)(=O)c1ccc(F)cc1	8	3	6	58*	-1
CC(=O)Cc1cc(O)c2ccccc2c1OC(=O)c1ccc(Br)cc1	-2	-2	6	68*	-1
COC(=O)c1ccc(NC(=O)CCN2C(=O)C3CC=CCC3C2=O)cc1 (centres undefined)	-13	-4	3	0	3
CCOc1ccccc1NC(=O)CNC(=O)Cc1ccccc1	-6	-2	5	52*	-1
O=C(O)CN1C(=O)C2(OCCO2)c2cc(Br)ccc21	1	-3	4	0	2
COc1ccc2[nH]c3c(c2c1)CCN1C(=O)C(CC(=O)NCCc2ccccn2)C[C@H](C(=O)N(C(C)C)C(C)C)[C@@]31C (some centres undefined)	nt	2	18	70*	1
N#Cc1c(-c2ccccc2)nc(SCc2cccc(Cl)c2)[nH]c1=O	-15	1	-15	56*	-1
